Reference: ChEMBL document CHEMBL4513216, “Probing the Open Global Health Chemical Diversity Library for Multistage-Active Starting Points for Next-Generation Antimalarials” (ACS Infect Dis, 2020)

Experiment: Toxicity liver stage against HepG2, at 10uM
Type: cell-based
Set-up: test concentration 10 uM, cell line HepG2-A16-CD81EGFP
Settings: human, HepG2-A16-CD81EGFP cells; read-out: INHIBITION
Method in brief: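 Uninfected HepG2-A16-CD81EGFP cells, 3 × 10^3 per well, 1536-well, plated on prespotted compound at 10 μM final, parasite-free screening media added to match infected plates; puromycin 10 μM positive, DMSO 0.5% negative; run in parallel with 48 h PbLuc assay at 37 °C, 5% CO2; viability by CellTiter-Glo luminescence, normalized to controls.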

SMILES | cytotoxicity at 10 µM [%]
C[C@@H]1CN(Cc2nc(Cc3ccccc3F)no2)C[C@H](C)O1 | 6.74
CC(=O)Nc1ccc([C@@H](O)[C@H]2COCC(=O)N2CC(C)C)cc1 | -6.6
CC[C@H]1CN2CC[C@H]1C[C@@H]2CNCc1ccc(OC)cc1 | -1.19
CN1CCC(N2C[C@H](O)C[C@H]2c2nc(Cc3ccccc3)no2)CC1 | 10.7
COc1cccc(CN2CCCCCC2c2cccs2)c1OC (stereo not given) | 8.29
CCOC(=O)CNC(=O)c1cccnc1Sc1cc(OC)ccc1OC | 1.73
Cc1nn2c(NC(=O)CSc3ncccn3)csc2nc1=O | 2.74
Cc1cc(O)cc(=O)n1CCCC(=O)Nc1n[nH]c2cc(Br)ccc12 | -16.2
CCOC(=O)CC(c1cccc(OC)c1OC)c1c(C)[nH][nH]c1=O (stereo not given) | 0.0535
CCCc1cc(=O)[nH]c(SCc2ccccn2)n1 | -3.53
O=C(NCC(Cc1cccc(F)c1)N1CCCC1=O)c1ccc[nH]c1=O (stereo not given) | -2.42
CN(C)C(=O)CN1CCC2(C1)CN(CC1CCOCC1)C2 | -9.91
CC1=N[C@@]2(CC[C@@H]3CN(CC(C)C)C[C@@H]32)C(=O)N1 | 6.5
CNC(=O)c1cnc2n1CCN(Cc1cccnc1OC)C2 | 8.91
O=S(=O)(C1CC1)N1CC[C@H](OCC2CC2)[C@@H]1Cc1ccncc1 | 7.67
Cc1ccc(CC(=O)N2CCCn3nnc(Cn4cccn4)c3C2)cc1 | 9.58
C1CC(CN2C[C@@H]3C[C@@H](c4nnc(C5CC5)o4)O[C@@H]3C2)CCO1 | 6.58
COc1cccc(C2SCC(=O)Nc3ccsc32)c1 (stereo not given) | 2.77
CC1=Nc2c(c(=O)[nH]n2C2CCOCC2)C(c2cccc(Br)c2)S1 (stereo not given) | 5.91
Cn1ccc(C(=O)N2CCCCC2c2cc(CCO)[nH]n2)n1 (stereo not given) | -0.01
CCc1c(C)nn2c(O)cc(C3CCN(C(=O)c4ccn(C)n4)C3)nc12 (stereo not given) | 7.92
O=C(CC1CCN(c2cccnn2)CC1)NC1CCOCC1 | 0.671

SMILES | cytotoxicity at 10 µM [%]
CN(C)c1cc(C2CCCN(Cc3cnn(C)c3)C2)ccn1 (stereo not given) | -1.88
c1cc(N2CCOCC(Cc3ccc4[nH]ccc4c3)C2)ncn1 (stereo not given) | -15.9
Cc1ccc([C@@]2(O)CC[C@@H]3CN(S(=O)(=O)C(C)C)C[C@@H]32)cc1 | -38.9
Cc1cc(-c2cnc(NC3CC3)nc2-c2ccoc2)on1 | -25.6
Cc1ccc(-c2cccc(CC3(C(=O)O)CCOCC3)c2)c(C)c1 | -29.8
Cc1ccc(C(C)NC(=O)N2CCN(S(C)(=O)=O)CC2)o1 (stereo not given) | 25.3
FC(F)(F)Cn1ccnc1CNCCn1cccn1 | -6.4
CCCOc1cc(CNC(=O)Nc2ccccn2)ccn1 | -2.25
CC(C)OCc1ccccc1CNC(=O)C(C)S(=O)(=O)C(C)C (stereo not given) | -3.92
CCOc1ccc(SCCS(=O)(=O)CC)cc1 | -2.91
CN(CC(=O)NCCC#N)C(c1ccccc1)c1ccc(F)cc1 (stereo not given) | -4.34
OC1(CNCc2ccc(F)c(C(F)(F)F)c2)CCOC1 (stereo not given) | 9.21
COc1ccc(Br)cc1CN(C)C(C)c1nc(C(C)C)no1 (stereo not given) | 4.43
Cc1nc(CN2CCC(C(=O)N(C)C3CCC(C)CC3)CC2)cs1 (stereo not given) | 2.84
CC(C)Cc1cc(NC(=O)N2CCC(Oc3cccnc3)C2)n(C)n1 (stereo not given) | -4.71
CSCC(=O)Nc1ncc(I)cc1C | -4.7
CCOC(=O)c1ccc(NC(=O)c2cc3c([nH]c2=O)CCCC3)cc1 | 9.13
CN(CC(=O)Nc1nncs1)CC1CCCN1c1cccnn1 (stereo not given) | -13.7
COc1cc(C)nc(N2CCN(C(=O)CCc3ccsc3)CC2)n1 | 10
CN(CC(=O)Nc1cc(C(C)(C)C)n[nH]1)S(C)(=O)=O | 5.15
O=C(NCc1cc2ccccc2[nH]1)C1CCCN(C(=O)N2CCCC2)C1 (stereo not given) | 6.81
COCCN(CC(C)C)c1cc(C)ncn1 | 1.38

SMILES | cytotoxicity at 10 µM [%]
CCC(=O)N1CCC(NC2CCCC2)C1 (stereo not given) | -4.26
N#Cc1cccc(Cl)c1NCCc1n[nH]c(=O)[nH]1 | 60.1
Cc1ncc2c(n1)CN(CCOc1ccc3c(c1)CCC(=O)N3)CC2 | -8.12
CCC(CC)C(CNC(=O)Nc1cnn(CCOC)c1)N(C)C (stereo not given) | -6.87
CN(Cc1nnc(-c2cccs2)o1)Cc1nc2c(s1)CCCC2 | 2.4
O=S(=O)(CCSc1nccn1C1CC1)c1ccccc1 | -4.63
O=C(c1cc(F)ccc1O)N1CCN(C2CCOCC2)CC1 | -4.9
Cc1ccc(OCCC(=O)NC2CC(=O)N(C)C2)cc1C (stereo not given) | -9.25
Cc1cc(=O)n2nc(Oc3cccc(C(N)=O)c3)sc2n1 | -7.88
CCCc1cc(NC2CCc3ncnn3C2)n2ncnc2n1 (stereo not given) | -4.17
CCc1nc2n(n1)CC(Nc1cc(C)nc3ncnn13)CC2 (stereo not given) | -9.91
CC(C)c1nc(CCn2cncn2)n(-c2ccc3c(c2)OCCO3)n1 | 6.52
CC1(C)CCN(S(=O)(=O)N2CCCC(c3cccc(C(=O)O)c3)C2)CC1 (stereo not given) | -0.879
Cc1nc(C2CCN(C(=O)COC(C)C)CC2)cc(N2CCOCC2)n1 | -8.8
Fc1ccccc1-c1cc(N2[C@@H]3CC[C@H]2CNC3)n2nccc2n1 | 23.1
Cc1nc2c(C(=O)O)cccc2n1-c1ccc(C(=O)N2CCCC2)o1 | -2.36
Cc1ccc(C)c2c(O)cc(CN3CCC(=O)NCC3C)nc12 (stereo not given) | 2.11
CCSc1ncc(CN2CCN(c3ccc(C#N)cc3)C(=O)C2)cn1 | -2.54
CC(C)[C@H]1CN(CCCO)C[C@@H]1NC(=O)CCS(C)(=O)=O | 2.91
COc1cccc(-c2n[nH]c3c2CN(C(=O)C2=C(C)OCCO2)CC3)c1 | 3.28
CN(C)S(=O)(=O)N1CC[C@]2(O)CCN(CCc3cccc(F)c3)C[C@@H]2C1 | -3.38
Cc1cc(NCCCNc2cccnc2)n2nc(C)c(C)c2n1 | 2.35

SMILES | cytotoxicity at 10 µM [%]
c1cncc(-n2cnnc2CCCN2CCOCC2)c1 | 1.5
COCCN1CCCC(CN(C)c2nc3c(s2)c(C)nn3C)C1 (stereo not given) | 5.37
CCc1cnc(N)nc1N[C@@H](C)c1ncccc1C | -3.94
O=C(O)C1(Cc2ccc(F)cc2F)CCCN(Cc2ccncc2)C1 (stereo not given) | -2.74
c1cnn(Cc2ccc(CN3CCC4(CCCNC4)C3)cc2)c1 (stereo not given) | -3.71
CCN(c1ccc(C(=O)N2CCCCCC2)cc1)S(=O)(=O)CC | -2.25
CC(C)(C)c1ncc2c(n1)CN(c1cc(NCCO)nc(N)n1)C2 | 3.5
Cc1cccc(C(C(=O)N(C)Cc2ccco2)N(C)C)c1 (stereo not given) | 3.15
CCc1noc(CN2CCN(Cc3cccs3)CC2)n1 | -5.06
Cc1cc(CN(C)C(=O)NC2CCN(C3CC3)CC2)no1 | -3.6
Cc1nc(C2CCCN2CCCS(=O)(=O)c2ccccc2)no1 (stereo not given) | -4.42
CCCC(=O)NC(C)c1nnc2n1CCC2 (stereo not given) | -0.645
O=C(NCCNc1ccc(C(F)(F)F)cn1)c1ccc(F)cc1Cl | -7.65
CCc1nc(C2CCCN(C(=O)C(C)(C)NS(C)(=O)=O)C2)no1 (stereo not given) | -12.1
COc1c(C2CCCN2C(=O)c2ccnc(C)n2)c(C)nn1C (stereo not given) | -12
O=C(Cc1ccccn1)N1CCN(C(=O)CC2CCCC2)CC1 | -10.5
Cc1ccc(N2CCCN(C(=O)CCc3nccs3)CC2)nn1 | -7.91
O=C(NCC1CCOC1)c1csc(-c2ccco2)n1 (stereo not given) | -6.49
CCNc1cc2c(nn1)CCN(C(=O)c1cccc3c1OCCO3)C2 | -8.42
Cc1ncsc1C(=O)NC1CCN(CC(=O)NCc2ccccc2)CC1 | -4.62
CC(C)c1nn(C)c(N(C)C)c1CNCc1ccc2c(c1)OCO2 | -5.58
CC(=O)N1CCN(Cc2csc(-c3cnn(C)c3)n2)CC1 | -1.78

SMILES | cytotoxicity at 10 µM [%]
COCC(=O)NCc1cccc(Br)c1 | -4.2
CCC(CN1CCCC1)n1cncc1-c1cnn(Cc2ccccc2)c1 (stereo not given) | 3.92
O=C1N(Cc2ccc(Cl)cc2)CCC12CCCNC2 (stereo not given) | -10.8
CN1CCO[C@@H]2CN(S(=O)(=O)c3ccccc3)CC[C@@H]2C1 | -0.461
CCN1CCn2c(C)cnc2C12CCN(C(=O)c1ccco1)CC2 | 4.56
Cc1nc(CN2CCCn3cnc(COCC4CC4)c3C2)cs1 | 7.04
CNC(=O)[C@@]12CCO[C@@H]1CCN(Cc1ccc3c(c1)OCO3)C2 | 1.75
O=C1COC2(CCN(Cc3ccco3)CC2)CN1CCn1cccn1 | 10.2
CNC(=O)[C@H]1CO[C@H]2CCN(c3ncc(F)cn3)C[C@H]2C1 | -0.0253
Cn1cc2c(n1)C(CNC1CCOCC1)OCC2 (stereo not given) | 9.31
O=C(C1CC(F)(F)C1)N1C[C@@H]2CN(CC3CC3)CCO[C@@H]2C1 | -0.336
CN(C)CCOCC1CN(Cc2ccncc2)Cc2nnn(C)c21 (stereo not given) | 3.66
Cc1ccc(N2C[C@@H]3CN(Cc4ccsc4)CCO[C@@H]3C2)nn1 | 3.32
O=C(NCc1ccco1)[C@@H]1COC[C@H]2CN(c3ncc(F)cn3)C[C@H]21 | -5.67
COCCN1CCC2(C1)CN(c1ncc(F)cn1)C2 | 4.68
O=C1CC[C@@H]2[C@@H](CCN2Cc2ccccn2)N1CC1CC1 | 4.76
Cn1nc(Cn2ccnc2)c2c1CN(c1nccs1)C2 | 3.61
Cc1nc(CN2CCO[C@@H]3CN(Cc4nccs4)C[C@@H]3C2)cs1 | 4.8
c1ccc(N2CCOC3(CCCN(c4nncs4)C3)C2)nc1 (stereo not given) | 9.17
CS(=O)(=O)N1CCC2(CC1)CN(CC1CC1)CC21CCNC1=O (stereo not given) | 1.26
O=C(c1ccc[nH]1)N1CCC2(CCCN2Cc2cccnc2)CC1 | 6.89
CNc1nc2cn(CCc3ccc(C)cc3)c(=O)c-2c[nH]1 | 6.36
